Compound activity (PubChem)
ARFGAP1 inhibitor = inhibitors of rat ARFGAP1 GAP activity, primary screen, biochemical, fluorescence polarization, GDP tracer; ADP-ribosylation factor GTPase-activating protein 1 (Rattus norvegicus), Q62848; Arfgap1-stimulated ARF1 GTP hydrolysis, GDP FP detection; inhibition, % at 16.5 µM; 360,000 compounds, 0.26% hits; AID 651572, 2012;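 active = inhibition above a per-plate limit, mean inhibition of low control wells plus 3 SD, cut at about 25% in these data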;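 also: 0% = DMSO wells with enzyme and 100% = wells lacking Arfgap1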
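System: truncated rat Arfgap1 GAP domain / Medium: HEPES-based buffer, pH 7.5 / Also added: N-terminally truncated human ARF1-GTP substrate / Incubation: enzyme reaction 120 min at 25 °C after 20 min preincubation / Measured by: FP of antibody-bound GDP Alexa 633 tracer, ex 620/em 688 nm / Replicates: singlicate, each compound tested once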
sPLA2-III inh = human group III sPLA2 inhibitors, primary screen, biochemical, QFRET, BODIPY PC-A2 liposome substrate; Group 3 secretory phospholipase A2 (Homo sapiens), Q9NZ20; QFRET BODIPY PC-A2 liposome hydrolysis, fluorescence; inhibition, % at 12.2 µM; 370,000 compounds, 0.56% hits; AID 743126, 2013;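 active = inhibition above mean plus 3 SD of compounds lying within the high and low control bounds, cut at about 19% in these data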;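 also: 0% = median of test compound wells and 100% = no enzyme DMSO wells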
NR1D1 modulator = modulators of Rev-erb alpha DNA binding, primary screen, biochemical, FITC-DNA, fluorescence polarization, uHTS; Nuclear receptor subfamily 1 group D member 1 (Homo sapiens), P20393; Rev-erbα–FITC-DNA binding, 90 min; activity, % at 10 µM; 370,000 compounds, 0.79% hits;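 active = activity above about 14%, limit read from the data; passing the limit was not always enough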;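 also: 0% = DMSO wells with 35 nM protein and 100% = DMSO wells with 750 nM protein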
Target sequence (P20393 whole entry, looked up): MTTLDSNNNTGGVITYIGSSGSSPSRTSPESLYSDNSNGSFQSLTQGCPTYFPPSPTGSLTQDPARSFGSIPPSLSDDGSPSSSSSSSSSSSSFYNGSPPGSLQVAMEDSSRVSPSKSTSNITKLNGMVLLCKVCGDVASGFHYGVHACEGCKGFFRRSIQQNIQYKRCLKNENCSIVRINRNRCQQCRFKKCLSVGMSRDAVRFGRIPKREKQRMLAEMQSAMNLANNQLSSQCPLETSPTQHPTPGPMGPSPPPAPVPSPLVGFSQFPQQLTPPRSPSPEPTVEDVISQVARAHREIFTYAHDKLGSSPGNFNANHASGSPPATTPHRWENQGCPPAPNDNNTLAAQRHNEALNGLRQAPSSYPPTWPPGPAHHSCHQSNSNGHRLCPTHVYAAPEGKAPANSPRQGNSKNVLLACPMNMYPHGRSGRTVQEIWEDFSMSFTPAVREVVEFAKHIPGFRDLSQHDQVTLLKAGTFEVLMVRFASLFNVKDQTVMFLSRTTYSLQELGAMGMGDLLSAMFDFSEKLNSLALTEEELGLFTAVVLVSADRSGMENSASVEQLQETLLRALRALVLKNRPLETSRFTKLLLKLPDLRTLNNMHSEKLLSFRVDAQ
MsrA inh = bovine MsrA enzyme inhibitors, primary screen, biochemical, absorbance, HTS | Methionine sulfoxide reductase A (Bos taurus) | purified bovine MsrA, absorbance read-out | inhibition, % at 15.5 µM | 360,000 compounds, 0.75% hits | AID 651718, 2012; in the data active = inhibition above about 4.5%;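 also: 0% = vehicle wells with enzyme and 100% = reference inhibitor wells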
ASAP1 inh = inhibitors of human ASAP1 ArfGAP activity, primary screen, biochemical, fluorescence polarization | Arf-GAP with SH3 domain, ANK repeat and PH domain-containing protein 1 (Homo sapiens), … | 360,000 compounds, 0.19% hits | inhibition, % at 16.5 µM | ASAP1-stimulated ARF1 GTP hydrolysis, GDP FP detection | AID 624377, 2012; in the data active = inhibition above about 25%;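 also: 0% = vehicle with enzyme and substrate and 100% = no enzyme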
MsrA act = bovine MsrA enzyme activators, primary screen, biochemical, absorbance, HTS | 360,000 compounds, 0.3% hits | activation, % at 10.6 µM | purified bovine MsrA, absorbance read-out | AID 602163, 2012; in the data active = activation above about 7.5%;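 also: 0% = vehicle and 100% = reference activator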
Rev-erbA confirm = modulators of Rev-erb alpha DNA binding, confirmation, biochemical, FITC-DNA, fluorescence polarization, single point; shares compounds with NR1D1 modulator; AID 1259319, 2017; 3,000 compounds, 61% hits; 90 min; activation, % at 25 µM;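 active = activation at or above a set limit, or at least 3 SD above the negative control mean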;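 also: 0% = 35 nM protein with DMSO and 100% = 750 nM protein high control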
RORg DNA counter = modulation of RORgamma DNA binding, dose response, counter-screen for Rev-erb alpha modulator project, biochemical, fluorescence polarization, FITC-DNA; purified RORgamma protein-FITC-DNA binding; IC50, µM; shares compounds with NR1D1 modulator; 910 compounds, 8% hits; AID 1259320, 2017;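 active = Compounds whose fitted half-maximal concentration for disrupting protein-DNA binding is below 10 micromolar; the record names Rev-erb in its text, so the target is in doubt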
* marks the source's active call; other numbers are inactive results. This is a sample that favours compounds with a hit; in the whole collection about 2.7% have one here.

CC(=O)Oc1ccccc1Cn1c(C)c(C(=O)NCCC#N)sc1=O was read as ARFGAP1 inhibitor 12, sPLA2-III inh 1, NR1D1 modulator -4, MsrA inh 0, ASAP1 inh 4 and MsrA act -9.
Screening Cc1ccc(N=Nc2c(=O)[nH]n3c(C)cc(C)nc23)cc1 returned ARFGAP1 inhibitor -17, sPLA2-III inh 4, NR1D1 modulator 17*, MsrA inh 1, ASAP1 inh -9, MsrA act -1 and Rev-erbA confirm 4.
`O=C(O)CSc1nc(-c2cccs2)cc(C(F)(F)F)n1` gave ARFGAP1 inhibitor -8, sPLA2-III inh -4, NR1D1 modulator -2, MsrA inh 1, ASAP1 inh 9 and MsrA act -4.
For CCOc1ccc(N(CC(=O)Nc2c(C)n(C)n(-c3ccccc3)c2=O)S(=O)(=O)c2ccc3c(c2)N(C(=O)C2CCC2)CC3)cc1 the results were sPLA2-III inh -4 and NR1D1 modulator 2.
`O=C1c2ccccc2C(c2nnnn2Cc2ccccc2)N1CCc1c[nH]c2ccccc12` (stereo not drawn) gave ARFGAP1 inhibitor -11, sPLA2-III inh -71, NR1D1 modulator 20*, MsrA inh 1, ASAP1 inh 1, MsrA act 0 and Rev-erbA confirm -5.
O=c1c2ccccc2nc(/C=C/c2ccc3c(c2)OCO3)n1CCCO was read as MsrA act -2.
Screening COc1ccc(-n2c(SCC(=O)Nc3ccccc3-c3ccccc3)nnc2-c2ccccn2)cc1 returned sPLA2-III inh 5 and NR1D1 modulator -1.
O=c1ccc2ccc(O[C@@H]3O[C@H](CO[C@@H]4OC[C@](O)(CO)[C@H]4O)[C@@H](O)[C@H](O)[C@H]3O)cc2o1 was read as ARFGAP1 inhibitor -4, sPLA2-III inh -5, NR1D1 modulator -2, MsrA inh 0, ASAP1 inh -1 and MsrA act -4.
For Cc1ccc2nsnc2c1NC(=O)Cc1ccc(Cl)cc1 the results were ARFGAP1 inhibitor -9, sPLA2-III inh 3, NR1D1 modulator 51*, MsrA inh 0, ASAP1 inh -20, MsrA act -5 and Rev-erbA confirm 13.
For COc1ccc(/C=N/NC(=O)Nc2cccc3nsnc23)c(OC)c1 the results were ARFGAP1 inhibitor -6, sPLA2-III inh 2, NR1D1 modulator 68*, MsrA inh 0, ASAP1 inh 9, MsrA act -5 and Rev-erbA confirm 24*.
Screening COc1ccc(-c2cc3nc(C)cc(C)n3n2)cc1 returned ARFGAP1 inhibitor 9, sPLA2-III inh 1, NR1D1 modulator -14, MsrA inh -1, ASAP1 inh 1 and MsrA act -1.
For C[C@H]1[C@@H](C(=O)N2CCCC2)Cc2nc3ccccc3nc2C[C@@H]1c1ccccc1 the results were sPLA2-III inh -2 and NR1D1 modulator 0.
For Cc1cc(=O)n2c(sc3ccccc32)c1C#N the results were ARFGAP1 inhibitor 2, sPLA2-III inh 8, NR1D1 modulator 39*, MsrA inh 1, ASAP1 inh -5, MsrA act -8 and Rev-erbA confirm 21*.
COc1ccc(-c2nnc(SCc3c(F)cccc3F)n2N)cc1 was read as sPLA2-III inh -2 and NR1D1 modulator -4.
For Cn1cc(CN2CCC(C(=O)NC(c3ccc(-c4ccccc4)cc3)c3cnccn3)CC2)c2ccccc21 (stereo not drawn) the results were ARFGAP1 inhibitor -1, sPLA2-III inh -39, NR1D1 modulator -5, MsrA inh 0, ASAP1 inh 0 and MsrA act 0.
`CCNC(=O)Nc1ccc2c(c1)C(=O)N(C)[C@H]1CC[C@H](CC(=O)N[C@H](C)c3ccccc3)O[C@@H]1CO2` gave sPLA2-III inh -26, NR1D1 modulator 80*, Rev-erbA confirm 55* and RORg DNA counter >40.
Screening CCC(=O)Nc1sc(C(=O)OC)c(C)c1C(=O)OC returned ARFGAP1 inhibitor -1, sPLA2-III inh -9, NR1D1 modulator -3, MsrA inh 0, ASAP1 inh -2 and MsrA act 6.
COC(=O)C1=C(C)NC(C)=C(C(=O)OC(C)(C)CN(C)CCC(c2ccccc2)c2ccccc2)C1c1cccc([N+](=O)[O-])c1 (stereo not drawn) was read as NR1D1 modulator 2.
`COc1cc(-c2cc(-c3ccccc3)nc(SCC(=O)Nc3nccs3)c2C#N)cc(OC)c1OC` gave ARFGAP1 inhibitor 9, sPLA2-III inh 3, NR1D1 modulator 72*, MsrA inh 1, ASAP1 inh -5, MsrA act -7 and Rev-erbA confirm 15.
For CN(C)c1ccc(CC(=O)N2CCCC(c3cc(C(=O)Nc4ccc5c(c4)OCO5)no3)C2)cc1 (stereo not drawn) the results were ARFGAP1 inhibitor 0, sPLA2-III inh 6, NR1D1 modulator 7, MsrA inh 3, ASAP1 inh 0 and MsrA act -3.
For CCCCCCC(=O)O[C@H]1CC[C@H]2[C@@H]3CCc4cc(O)ccc4[C@H]3CC[C@]12C the results were NR1D1 modulator 7.
For CN1C(=O)c2cc(NS(=O)(=O)c3ccc(F)cc3)ccc2OC[C@H]2O[C@@H](CC(=O)NCC(F)(F)F)CC[C@@H]21 the results were sPLA2-III inh -40, NR1D1 modulator 130*, Rev-erbA confirm 79* and RORg DNA counter 7.2*.
